This is an account of results in ChEMBL document CHEMBL3804757, “Cystoseira usneoides: A Brown Alga Rich in Antioxidant and Anti-inflammatory Meroditerpenoids” (J Nat Prod, 2016).

pEC50: −log10 of the molar value.

Series [1] in a line: Antioxidant activity assessed as ABTS free radical scavenging activity after 6 mins by ABTS free radical decolorization assay relative to Trolox. In kind it is physicochemical. The arrangement: concentration or dose not given beside the values. The settings on record: 0.1 h. An outline of the steps:
(§1)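 ABTS•+ generated by mixing 7 mM ABTS with 2.45 mM potassium persulfate (1:1) and holding 12–18 h in the dark at room temperature. It was then diluted in EtOH to A734 0.70 ± 0.02. 100 μL ethanolic compound was added to 2 mL of radical solution, and A734 read after 6 min against an EtOH control. % inhibition = [(A0−A1)/A0]×100, done in triplicate; Trolox served as standard.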

Series [2] in a line: Antiinflammatory activity against human THP1 cells assessed as inhibition of LPS-induced TNFalpha production pretreated for 1 hr before LPS challenge at 10 uM measured after 24 hrs by ELISA. The arrangement: scale not given: the % may be the effect or the level left. It is filed as functional, THP-1. In a few lines: (§2)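 THP-1 cells (RPMI 1640, 10% FBS) differentiated to macrophages with PMA 0.2 μM final for 3 days, washed with cold PBS, then pre-incubated 1 h with compound diluted from DMSO stocks (0.1% DMSO). Stimulated with LPS at 1 μg/mL final. Supernatants taken after 24 h and TNF-α measured by ELISA. Dexamethasone 1 μM as positive control; an unstimulated control was included. Values are mean ± SE of four determinations.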
In general terms: In an ELISA, binding on a coated surface is turned into a signal by an enzyme label.

The nature of series [3]: Cytotoxicity against human THP1 cells assessed as cell viability at 5 to 10 uM after 48 hrs by SRB assay. It is filed as cell-based. The settings on record: thp-1, 48 h. On the technique in general: In SRB staining, fixed cells bind dye roughly in proportion to their protein.
Series [4] is described as follows: Antiinflammatory activity against human THP1 cells assessed as inhibition of LPS-induced TNFalpha production pretreated for 1 hr before LPS challenge at 8 uM measured after 24 hrs by ELISA. In kind it is functional, THP-1. The arrangement: scale not given: the % may be the effect or the level left. An outline of the steps: as §2
Series [5] can be described thus: Antiinflammatory activity against human THP1 cells assessed as inhibition of LPS-induced TNFalpha production pretreated for 1 hr before LPS challenge at 5 uM measured after 24 hrs by ELISA. The arrangement: scale not given: the % may be the effect or the level left. In kind it is functional, THP-1. In a few lines:
as §2

Series [6] is described as follows: Antioxidant activity assessed as ABTS free radical scavenging activity after 6 mins by ABTS free radical decolorization assay. In kind it is physicochemical. In a few lines:
as §1

Consider `C/C(=C/C(=O)C/C(C)=C/Cc1cc(O)cc(C)c1O)CCCC(C)C(=O)/C=C/C(C)(C)O` (stereo not drawn), for which the Activity was 77% in series [1], 21% in series [2] and “Non-toxic” in series [3].

In the case of `C/C(=C/C(=O)C/C(C)=C/Cc1cc(O)cc(C)c1O)CCCC(C)(O)C(=O)/C=C/C(C)(C)O` (stereo not drawn), the Activity was 81% in series [1], 81% in series [2] and “Non-toxic” in series [3].

As to `COc1c(C)cc(O)cc1C/C=C(\C)CC(=O)/C=C(/C)CC/C=C(\C)C(O)CC1OC1(C)C` (stereo not drawn), the values for the Activity in series [1], in series [4] and in series [3] were 37%, 21% and “Non-toxic”, respectively.

Consider `C/C(=C\C(=O)C/C(C)=C/Cc1cc(O)cc(C)c1O)CCCC(C)(O)C(=O)/C=C/C(C)(C)O` (stereo not drawn), for which the figures for the Activity in series [1], in series [2] and in series [3] were 87%, 69% and “Non-toxic”, respectively.

Consider `COc1c(C)cc(O)cc1C/C=C(\C)CC(=O)/C=C(\C)CC/C=C(\C)CCC(O)C(C)(C)O` (stereo not drawn), for which the results for the Activity in series [1], in series [2] and in series [3] were 37%, 21% and “Non-toxic”, respectively.

Turning to `C/C(=C\C(=O)C/C(C)=C/Cc1cc(O)cc(C)c1O)CCCC(C)C(=O)/C=C/C(C)(C)O` (stereo not drawn), the Activity in series [1] was 77%; in series [5] it was 53%; in series [3], “Non-toxic”.

`Cc1c(C)c2c(c(C)c1O)CCC(C)(C(=O)O)O2` (stereo not drawn) [TROLOX]: the pEC50 (commonly −log10 of the EC50, conventionally taken in molar units) in series [6] is 4.92.

Take `COc1c(C)cc(O)cc1C/C=C(\C)CC(=O)/C=C(/C)CCCC(C)C(=O)CC(O)C(C)(C)O` (stereo not drawn): the Activity in series [1] is reported as 37%; in series [4], 21%; in series [3] it was “Non-toxic”.

Regarding `COc1c(C)cc(O)cc1C/C=C(\C)CC(=O)/C=C(/C)CC/C=C(\C)CCC(O)C(C)(C)O` (stereo not drawn), the values for the Activity in series [1], in series [5] and in series [3] were 62%, 59% and “Non-toxic”, respectively.

Take `COc1c(C)cc(O)cc1C/C=C(\C)CC(=O)/C=C(/C)CCC[C@@]1(C)O[C@@H](C(C)(C)O)CC1=O`: the Activity in series [1] was found to be 62%.

Consider `COc1c(C)cc(O)cc1C/C=C(\C)CC(=O)/C=C(\C)C(O)CCC(C)(O)C(=O)/C=C/C(C)(C)O` (stereo not drawn), for which the Activity in series [1] is 62%; in series [4], 79%; in series [3], “Non-toxic”.

`COc1c(C)cc(O)cc1C/C=C(\C)CC(=O)/C=C(/C)CCC[C@@]1(C)O[C@H](C(C)(C)O)C[C@H]1O`: the Activity in series [1] was 62%; in series [4], 21%; in series [3] it was “Non-toxic”.

Regarding `COc1c(C)cc(O)cc1C/C=C(\C)CC(=O)/C=C(\C)CCC[C@@]1(C)O[C@@H](C(C)(C)O)CC1=O`, the Activity in series [1] was 37%.
